This is a sample that favours compounds with a hit; in the whole collection about 4.1% have one here.
SMARCA2 activ – increases SMARCA2 function in MMTV reporter cells; MG213 cells, MMTV-luciferase reporter, dexamethasone, overnight; activation, % at 9.1 µM; hit rate 1% among 370,000; AID 652017; in the data active = activation above about 7.8%;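 note: 0% = vehicle wells and 100% = reference activator wells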
AHR act – human AHR activation; AHR-responsive luciferase reporter cells, luminescence; activation, % at 5 µM; hit rate 2.5% among 320,000; AID 2796; in the data active = activation above about 47%;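 note: 0% = vehicle wells and 100% = reference agonist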
Target sequence (P35869 whole entry, looked up): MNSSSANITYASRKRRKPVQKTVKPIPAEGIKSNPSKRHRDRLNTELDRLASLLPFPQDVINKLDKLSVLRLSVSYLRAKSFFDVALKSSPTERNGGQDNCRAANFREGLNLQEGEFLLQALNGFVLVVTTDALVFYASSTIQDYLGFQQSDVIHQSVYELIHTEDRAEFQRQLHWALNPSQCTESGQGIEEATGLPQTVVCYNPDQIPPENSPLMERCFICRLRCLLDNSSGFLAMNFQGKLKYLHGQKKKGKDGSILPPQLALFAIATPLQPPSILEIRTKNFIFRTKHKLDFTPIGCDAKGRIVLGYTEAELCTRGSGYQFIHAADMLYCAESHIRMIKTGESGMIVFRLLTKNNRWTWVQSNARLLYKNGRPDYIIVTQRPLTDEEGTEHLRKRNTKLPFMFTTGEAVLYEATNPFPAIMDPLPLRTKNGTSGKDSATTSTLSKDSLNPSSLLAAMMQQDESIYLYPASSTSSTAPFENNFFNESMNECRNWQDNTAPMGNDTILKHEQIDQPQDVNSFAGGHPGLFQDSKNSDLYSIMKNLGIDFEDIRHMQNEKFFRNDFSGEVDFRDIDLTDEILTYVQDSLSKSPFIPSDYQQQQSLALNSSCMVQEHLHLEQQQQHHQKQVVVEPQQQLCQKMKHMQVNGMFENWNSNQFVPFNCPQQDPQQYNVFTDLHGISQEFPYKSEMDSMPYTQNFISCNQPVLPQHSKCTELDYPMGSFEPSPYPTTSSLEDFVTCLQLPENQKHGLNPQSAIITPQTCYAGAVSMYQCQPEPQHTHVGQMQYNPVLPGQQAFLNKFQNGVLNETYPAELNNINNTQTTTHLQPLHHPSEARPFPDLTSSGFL
Tb MetRS inh – Trypanosoma brucei MetRS inhibition; purified T. brucei MetRS, ATP depletion, Kinase-Glo luminescence; inhibition, % at 11.9 µM; hit rate 0.4% among 360,000;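 active = inhibition above a per-plate cutoff of the control wells' mean inhibition plus 3 SD, cut at about 5.5% in these data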;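 note: 0% = DMSO wells median and 100% = median of wells with control inhibitor compound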
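Assay system: T. brucei methionyl-tRNA synthetase, purified | Medium: HEPES buffer with MgCl2, KCl, DTT, spermine, BSA, pyrophosphatase | Compound: 11.9 µM single point | Incubation: 15 min enzyme-compound preincubation, 2 h reaction, 10 min detection, 25 °C | Measured by: Kinase-Glo luciferase luminescence reporting remaining unconsumed ATP | Measure: % inhibition normalized to control-well medians | Replication: Singlicate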
Efflux pump inh – inhibitors of Candida antifungal efflux pumps expressed in yeast; hit rate 0.44% among 330,000; inhibition, % at 10 µM; AID 485275; S. cerevisiae Candida pump triplex, Nile Red efflux;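 active = plate passing quality check with inhibition over a set limit, or well fluorescence over plate mean plus 4 SD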;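 note: Nile Red retained in pooled yeast measured as flow cytometry median fluorescence; 0% = buffer negative control and 100% = Enniatin B positive control; higher means more Nile Red kept so more efflux inhibition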
H9c2 TAG inh – reduces triacylglycerol accumulation in H9c2 cells; AID 651582; inhibition, % at 12.5 µM; Nile Red lipid (TAG) fluorescence; cells loaded with 200 µM oleic acid; hit rate 0.66% among 230,000;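 active = pattern-corrected inhibition of lipid staining of at least 50% with the nuclear-stain viability signal not falling by more than 50%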;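 note: 0% = DMSO wells and 100% = triacsin C control wells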
Active calls of the source: *; nt = no result given.

SMILES	SMARCA2 activ	AHR act	Tb MetRS inh	Efflux pump inh	H9c2 TAG inh
C[C@@H]1COc2cccc(F)c2S(=O)(=O)N1C	-0.7	nt	nt	nt	nt
O=C(Nc1ccc(Cl)cc1)Nc1ccccc1C(=O)N1CCCC1	-1.6	nt	nt	nt	nt
CN(C)CC(c1ccc(O)cc1)C1(O)CCCCC1 (centres undefined)	-2.8	nt	nt	nt	nt
O=C1/C(=C\c2cccs2)Sc2ccc3ccccc3c21	5.0	62.0*	-0.7	0.2	-4.9
Clc1nc2c(-c3ccccc3)nnn2c2ccccc12	0.4	52.5*	0.1	0.2	6.1
Oc1ccccc1-c1csc(-c2ccccc2)n1	2.0	69.1*	-1.1	0.2	7.4
Nn1cc(-c2ccccc2)nc1SCC(=O)Nc1ccc2c(c1)OCO2	-2.0	68.5*	0.7	0.0	nt
Cc1ccc(-c2nc(SCC(=O)NCC3CCCO3)c(-c3ccc(C)cc3)[nH]2)cc1 (centres undefined)	-1.1	54.1*	0.0	0.0	1.9
CCCCc1c(O)c2ccccc2[nH]c1=O	0.8	1.9	0.3	0.0	-28.3
COC(=O)[C@]12C[C@H](CC(=O)NCCc3ccccc3OC)C(=O)N(Cc3ccc4c(c3)OCO4)C1=C[C@H](C(C)C)O[C@@H]2C1CC1	2.0	nt	nt	nt	nt
COc1cc(NC(=O)c2cccc(Cl)c2)c(OC)cc1NC(=O)CN1CCCCC1	-0.9	70.6*	-0.5	-0.3	nt
CCN(CC)C(=O)c1ccc2c(c1[N+](=O)[O-])C(=O)c1ccccc1C2=O	nt	77.7*	nt	0.0	nt
O=C(Nc1cccc(-c2cn3cccnc3n2)c1)c1ccc(Br)o1	0.4	72.2*	-0.1	0.6	nt
COc1ccc(/C=N\NC(=O)c2sccc2C)cc1Cn1nc(C)cc1C	5.8	57.3*	-0.2	-0.1	41.8
COc1ccc(-c2csc(/C=C/c3ccc4c(c3)OCO4)n2)cc1OC	-0.2	53.8*	-0.9	1.6	14.7
CC(=O)Nc1nc(-c2ccc(Cl)cc2)nc(C)c1C(C)=O	3.4	73.1*	-0.1	-0.1	-13.1
COc1ccc(N=Nc2ccc(O)c3ncccc23)cc1	4.7	48.0*	-0.7	0.3	77.3*
CCOc1ccc(NC(=O)C2CCCN(c3cnccn3)C2)cc1 (centres undefined)	-0.1	64.0*	-0.1	-0.1	nt
O=C(C=Cc1cccs1)c1cccs1	2.7	nt	0.1	nt	-6.8
COC(=O)[C@]12C[C@H](CC(=O)N3CCCCC3)C(=O)N(Cc3ccco3)C1=C[C@H](C(C)(C)C)O[C@@H]2C	1.8	nt	nt	nt	nt
CCCCNC(=S)N/N=C/c1ccc(C)s1	3.3	74.6*	-0.2	-0.1	nt
c1ccc(OCc2nn3c(-c4n[nH]c5c4CCC5)nnc3s2)cc1	0.6	67.7*	-1.4	0.0	nt
c1ccc(CSc2ncccn2)cc1	2.8	1.5	-0.1	0.0	nt
Fc1ccc(-c2csc(NC3=NCCC3)n2)cc1	-0.6	54.6*	-1.0	0.1	0.4
Cc1nc(Nc2ccccc2F)c2oc3ccccc3c2n1	4.8	55.9*	0.1	-0.1	nt
SMILES	SMARCA2 activ	AHR act	Tb MetRS inh	Efflux pump inh	H9c2 TAG inh
COc1ccc(-c2cc(-c3ccccc3)nc(SCC(=O)Nc3nccs3)c2C#N)cc1	-0.6	-0.6	-0.6	-0.1	38.6
Cc1c(CN2CCN(c3ncc(Cc4ccccc4)cn3)CC2)c(=O)n(-c2ccccc2)n1C	-2.3	nt	nt	nt	nt
O=C(NNc1nc2c(F)cccc2s1)c1cc(=O)c2ccccc2o1	7.2	79.7*	-0.1	-0.4	-1.7
N#Cc1ccc(/C=C2\CC3(OC(=O)c4ccccc4)CCCN2C3)cc1 (centres undefined)	-5.0	nt	nt	nt	nt
O=c1oc2ccccc2cc1-c1nc2c(s1)CCc1ccccc1-2	4.5	71.2*	0.3	0.3	5.3
Oc1ccccc1/C=N/Nc1nc2ccccc2o1	-5.1	15.3	0.1	-0.2	62.8*
Cc1cc(N2CCCC2)nc(-c2ccccc2O)n1	1.4	22.4	0.0	-0.1	27.0
CC(=O)c1cccc(NC(=O)Nc2cccnc2)c1	-4.3	65.3*	0.6	-0.1	-17.8
COC(=O)N(C)C[C@H]1OCc2cnnn2CCCC(=O)N([C@H](C)CO)C[C@@H]1C	-1.3	nt	nt	nt	nt
COc1ccc(C)cc1Nc1nc(N)c2cc(OC)c(OC)cc2n1	nt	62.0*	-0.9	0.3	nt
Cc1ccc(-n2c(SCc3ccc(Cl)c(Cl)c3)nnc2-c2ccc(C(C)(C)C)cc2)cc1	-3.9	nt	nt	nt	nt
COc1ccccc1NC(=O)c1nc(S(=O)(=O)Cc2ccccc2)ncc1Cl	4.3	59.7*	-0.3	-0.1	nt
ClC(Cl)(Cl)c1nc(N/N=C/c2ccncc2)c2ccccc2n1	1.8	66.6*	-1.0	0.1	4.5
Cc1cccc(CCNC(=O)Cn2nc(-c3ccccc3)ccc2=O)c1	-1.0	nt	nt	nt	nt
CC(=O)c1cccc(NC(=O)CSc2ncc(C(=O)Nc3ccccc3)c(=O)n2C)c1	-1.6	13.1	-0.6	0.2	-1.7
COc1ccccc1Nc1nc(NCCCN(C)C)nc(N)c1[N+](=O)[O-]	2.2	61.6*	-0.3	-0.1	11.8
Cc1ccccc1CN1CCCCC(NC(=O)c2c(F)cccc2F)C1=O (centres undefined)	-3.4	nt	nt	nt	nt
Cc1cc2cc(C)c3nnc(SCc4ccccn4)n3c2cc1C	-4.0	72.8*	-0.3	-0.3	nt
CC1(CCOCc2ccccc2)NC(=O)NC1=O (centres undefined)	-0.7	nt	-0.1	nt	-1.0
Cc1ccc2cc(/C=N/Nc3nc4ccccc4[nH]3)c(Cl)nc2c1	7.8*	nt	-1.2	nt	nt
Fc1ccccc1-c1nc(NCCCN2CCOCC2)c2ccccc2n1	-1.1	0.1	-0.7	-0.6	nt
CC(=O)OC1C(OC(C)=O)C2C(C)CC3OC(=O)C(C)C3CC2(C)C1OC(C)=O (centres undefined)	4.0	nt	-0.2	nt	0.6
O=C(NCCc1ccccc1)OCc1cn(-c2ccccc2Cl)nn1	-2.1	nt	nt	nt	nt
COc1ccc(-c2nc(SCC(=O)Nc3nccs3)c(-c3ccc(Cl)cc3)[nH]2)cc1	-1.5	72.0*	-1.0	0.1	25.3
CCc1noc(N)c1C(=O)Nc1ccc(Cl)cc1	-2.4	76.2*	0.0	0.2	nt
SMILES	SMARCA2 activ	AHR act	Tb MetRS inh	Efflux pump inh	H9c2 TAG inh
COc1ccc(-n2c(SCC(=O)NCC3CCCO3)nnc2-c2ccncc2)cc1 (centres undefined)	-1.2	nt	nt	nt	nt
CCc1cccc(NC(=O)Cn2c3[n+](c4ccc(C(F)(F)F)cc42)CCCCC3)c1	-2.3	-5.1	0.3	0.2	nt
O=C(NN1C(=O)C2C3C=CC(C3)C2C1=O)c1ccccc1 (centres undefined)	0.2	-1.2	-0.5	-0.1	10.8
COC(=O)c1cc2c(c3c4cc(F)ccc4n(S(=O)(=O)c4ccc(C)cc4)c13)C(=O)N(c1ccc(OC)cc1)C2	-3.9	nt	nt	nt	nt
CC(=NNc1nc2ccccc2o1)c1cc2ccccc2cn1	1.3	nt	-0.4	nt	-11.9
CN(C)[C@@H]1CCN(c2ccc3c(c2)O[C@H]2CCN(C2)S3(=O)=O)C1	3.7	nt	nt	nt	nt

Screening data: PubChem BioAssay, several laboratories
